Experimental data pooled from the literature.
Each line is one published result; the experiments were not run side by side.
Target: Serine/threonine-protein kinase Nek6 (NEK6, Homo sapiens, UniProt Q9HC98)

SMILES | observed | method | tested at | remaining binding
C[C@@H](c1ccc(-n2cnc3c(N)ncnc32)cc1)N1CCc2nn(C)c(Cc3ccccc3)c2C1=O | binding | competition with immobilised ligand | 0.1 µM | 90%
O=C(NCc1ncc(C(F)(F)F)cc1Cl)c1ccc2c(c1)C1(CCS(=O)(=O)CC1)[C@H](C1CC1)N2S(=O)(=O)c1ccc(F)cc1 | cell-free assay | competition with immobilised ligand | 1 µM | 100%
O=C(c1ccc(Nc2ncc(Cl)c(-c3cc4ccccc4s3)n2)cc1)N1CCC(N2CCCC2)CC1 | binding | competition with immobilised ligand | 1 µM | 35%
CCN1CCN(Cc2ccc(C(=O)Nc3ccc(C)c(Oc4ccc5c(c4)CC(=O)N5)c3)cc2C(F)(F)F)CC1 | binding | competition with immobilised ligand | 1 µM | 100%
O=C(Nc1c[nH]nc1C(=O)NC1CCNCC1)c1cc(F)cc(F)c1 | binding | competition with immobilised ligand | 1 µM | 100%
CN(C)c1nccc(-c2cnn3ncccc23)n1 | binding |  | 1 µM | 100%
NS(=O)(=O)c1cc(NC(=O)C2(c3ccccc3Cl)CC2)ccc1Oc1cccc(Cl)c1 | cell-free assay | competition with immobilised ligand | 1 µM | 81%
CN(C)c1ncc(F)c(-c2cnn3ncccc23)n1 | binding |  | 1 µM | 99%
O=C(NCCCN1CCOCC1)c1ccc(Nc2ncc(Cl)c(-c3ccc(Cl)s3)n2)cc1 | binding | competition with immobilised ligand | 1 µM | 2.5%
COc1ncc2cc3ccccc3nc2c1C#N | cell-free assay | competition with immobilised ligand | 5 µM | 100%
COc1cc(-c2cn(C3CCc4ccccc4N(CC(F)(F)F)C3=O)nn2)ccc1-n1ccc(C)n1 (stereo not shown) | cell-free assay | competition with immobilised ligand | 1 µM | 100%
N[C@H]1CCN(c2nccc(-c3cnn4ncccc34)n2)C1 | binding |  | 1 µM | 100%
CC1=C(C#N)[C@@H](c2ccc3[nH]nc(C)c3c2)C(C#N)=C(c2ccc(Cl)cc2)N1 | cell-free assay | competition with immobilised ligand | 1 µM | 100%
O=C(c1ccc(Nc2ncc(Cl)c(-c3ccc(Cl)s3)n2)cc1)N1CCC(N2CCCC2)CC1 | binding | competition with immobilised ligand | 1 µM | 9.9%
COc1ccnn2ncc(-c3ccnc(N(C)C)n3)c12 | binding |  | 1 µM | 100%
CNC(=O)[C@@H]1CC[C@@H](n2c(-c3ccc4cnccc4c3)nc3ccc(C(=O)NCc4cccc(C(N)=O)c4)cc32)C1 | binding | competition with immobilised ligand | 1 µM | 97%
C[C@@H]1CCN(c2nccc(-c3cnn4ncccc34)n2)C1 | binding |  | 1 µM | 100%
C[C@H](c1cccc(C#N)c1)n1cc(Cl)cc(C(N)=O)c1=N | cell-free assay | competition with immobilised ligand | 1 µM | 94%
c1cnn2ncc(-c3ccnc(N4CCC45COC5)n3)c2c1 | binding |  | 1 µM | 94%
O=C(N[C@H]1CCCCC/C=C\C2C[C@@]2(C(=O)O)NC(=O)[C@@H]2C[C@@H](Oc3ccncc3)CN2C1=O)OC1CCCC1 (stereo partly shown) | binding | competition with immobilised ligand | 1 µM | 87%
Cc1cnn2ncc(-c3ccnc(N(C)C)n3)c2c1 | binding |  | 1 µM | 100%
c1cncc(-c2cccc(Nc3nccc(NC4CCCCC4)n3)c2)c1 | binding | competition with immobilised ligand | 10 µM | 71%
